Activity calls are given as the source filed them. No cut-off for these calls is given here.
Assays:
Pseudomonas aeruginosa [1] = assay: Disruption of proton gradient in Pseudomonas aeruginosa PAO1 membrane assessed as inhibition of tetracycline uptake at 25 uM measured every 1 min for 30 mins by fluorescence based assay; format: organism-based; conditions: Bacterial membrane
Pseudomonas aeruginosa [2] = assay: Increase in tetracycline uptake in Pseudomonas aeruginosa PAO1 membrane at 25 uM measured every 1 min for 30 mins by fluorescence based assay; format: organism-based; conditions: Bacterial membrane
Outline: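 P. aeruginosa PAO1 was grown to OD600 0.6, washed, and resuspended in ¼ volume of 10 mM HEPES, pH 7.2. Cells received varying compound concentrations together with fixed tetracycline. Fluorescence (ex 405 nm, em 535 nm) was recorded every 1 min for 30 min at room temperature. Experiments were done in triplicate and averages reported.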

Pseudomonas aeruginosa [3] = assay: Antimicrobial activity against XDR Pseudomonas aeruginosa PA264 infected in Galleria mellonella larvae assessed as survival rate at 25 mg/kg administered 2 hrs post-inoculation measured after 24 hrs relative to control; format: functional, organism-based
[4] = Toxicity in Galleria mellonella larvae assessed as tolerability by measuring larvae deaths at 100 mg/kg incubated for 96 hrs relative to control; format: organism-based; conditions: in vivo
[5] = Toxicity in Galleria mellonella larvae assessed as tolerability by measuring larvae deaths at 75 mg/kg incubated for 96 hrs relative to control; format: organism-based; conditions: in vivo

N#CC(C#N)=NNc1cccc(Cl)c1
inhibition (Pseudomonas aeruginosa [1]): Active

COLISTIN [listing 1 of 2 here]
Activity (Pseudomonas aeruginosa [2]): Active
Survival (Pseudomonas aeruginosa [3]): 0%

COLISTIN [listing 2 of 2 here]
Activity [4]: 90%
Activity [5]: 70%

Reference: ChEMBL document CHEMBL4354800, “Amphiphilic nebramine-based hybrids Rescue legacy antibiotics from intrinsic resistance in multidrug-resistant Gram-negative bacilli” (Eur J Med Chem, 2019)
